From ChEMBL document CHEMBL1158824, “Using jasplakinolide to turn on pathways that enable the isolation of new chaetoglobosins from Phomospis asparagi” (J Nat Prod, 2005)
Active and inactive are the calls of the source. The rule behind the calls is not given here.

What was measured:
[1] = system: MC-38; test: Cytotoxicity against mouse C38 cells assessed as zone units at 15 ug/disk by disk diffusion soft agar assay; assay type: functional
Summary of the method: (§1)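 Disk diffusion soft agar colony formation assay at 15 μg/disk; cytotoxicity read as zone units. Cells: L1210 murine leukemia, C38 murine colon, CFU-GM normal bone marrow. Samples called solid tumor selective when the solid tumor zone exceeds the normal-cell or leukemia zone by more than 250 units.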

[2] = system: A10; test: Antimicrofilament activity in rat A10 cells assessed as total loss of microfilament at 5 ug/ml by rhodamine-phalloidin staining; assay type: functional, cell-based
Summary of the method: (§2)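 A-10 rat aortic smooth muscle cells treated with compound, then fixed; microfilament network scored as loss, additional loss, total loss, or cell loss, at the concentration given in each line.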

[3] = Cytotoxicity against mouse CFU-GM cells assessed as zone units at 15 ug/disk by disk diffusion soft agar assay; assay type: cell-based; summary of the method: as §1
[4] = system: L1210; test: Cytotoxicity against mouse L1210 cells assessed as zone units at 15 ug/disk by disk diffusion soft agar assay; assay type: functional; summary of the method: as §1
[5] = system: A10; test: Antimicrofilament activity in rat A10 cells assessed as loss of microfilament at 2.5 ug/ml by rhodamine-phalloidin staining; assay type: functional, cell-based; summary of the method: as §2
[6] = system: A10; test: Antimicrofilament activity in rat A10 cells assessed as loss of microfilament at 1 ug/ml by rhodamine-phalloidin staining; assay type: functional, cell-based; summary of the method: as §2
[7] = system: A10; test: Antimicrofilament activity in rat A10 cells assessed as loss of microfilament at 10 ug/ml by rhodamine-phalloidin staining; assay type: functional, cell-based; summary of the method: as §2
[8] = system: A10; test: Antimicrofilament activity in rat A10 cells assessed as cell loss at 25 ug/ml by rhodamine-phalloidin staining; assay type: functional, cell-based; summary of the method: as §2
[9] = system: A10; test: Antimicrofilament activity in rat A10 cells assessed as cell loss at 10 ug/ml by rhodamine-phalloidin staining; assay type: functional, cell-based; summary of the method: as §2
[10] = system: A10; test: Antimicrofilament activity in rat A10 cells assessed as loss of microfilament at 15 ug/ml by rhodamine-phalloidin staining; assay type: functional, cell-based; summary of the method: as §2
[11] = system: A10; test: Antimicrofilament activity in rat A10 cells assessed as cell loss at 15 ug/ml by rhodamine-phalloidin staining; assay type: functional, cell-based; summary of the method: as §2
[12] = system: A10; test: Antimicrofilament activity in rat A10 cells assessed as total loss of microfilament at 25 ug/ml by rhodamine-phalloidin staining; assay type: functional, cell-based; summary of the method: as §2

SMILES | Activity [1] [Zone units] | Activity [2] | Activity [3] [Zone units] | Activity [4] [Zone units] | Activity [5] | Activity [6] | Activity [7] | Activity [8] | Activity [9] | Activity [10] | Activity [11] | Activity [12]
CC[C@@H]1C(C)=C[C@@H]2/C=C/C[C@H](C)/C=C(\C)[C@@H](O)[C@@H](O)/C=C/C(=O)[C@]23C(=O)N[C@@H]([C@H](C)c2c[nH]c4ccccc24)[C@H]13 | 400 | Active | 500 | 500 | Active | Active | – | – | – | – | – | –
CC[C@@H]1C(C)=C[C@@H]2/C=C/C[C@H](C)/C=C(\C)CC/C=C/C(=O)[C@]23C(=O)N[C@@H]([C@H](C)c2c[nH]c4ccccc24)[C@H]13 | 150 | – | – | – | – | – | Active | Active | Active | Active | Active | Active
CC[C@@H]1C(C)=C[C@@H]2/C=C/C[C@H](C)/C=C(\C)[C@@H](O)C(=O)/C=C/C(=O)[C@]23C(=O)N[C@@H]([C@H](C)c2c[nH]c4ccccc24)[C@H]13 | 350 | – | 250 | 250 | – | – | – | – | – | – | – | –
